Results filed as inconclusive are left out. Activity calls are given as the source filed them.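 The calls were made as follows: active = compounds whose fitted half-maximal inhibition dose is at most double their top valid tested dose; inconclusive = flat curve with 30 to 70% inhibition, or poor fit; inactive = the rest.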

Test system in the first assay: not listed separately
Nature of the assay: lowered Hsp90aa transcript levels after heat shock – NIH-3T3 cells, RT-qPCR, cherry-pick, orthogonal assay for HSF1 inhibitor project, dose response (AID 602266). Conditions: NIH-3T3 HGL cells, heat shock, Hsp90aa mRNA qPCR; at 26 µM (top of the series). The gist of the method:
(§1)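 material = NIH-3T3-derived HGL heat shock reporter cells | reagent = 42 °C heat shock, 90 min | incubation = 90 min compound pretreatment, then heat shock and 1 h recovery | signal = Two-step multiplex TaqMan RT-qPCR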
On the technique in general: Real-time PCR tracks product formation cycle by cycle.
On to `CCS(=O)(=O)N1Cc2ccccc2CC1C(=O)Nc1nc2ccccc2s1` (stereo not given), for which the activity change, negative = inhibition was 33.2% (inactive). As for `O=C(Nc1ccc(F)cc1F)c1cc2nc3c(c(C(F)(F)F)n2n1)CCCC3`, the activity change, negative = inhibition was 2.56% (inactive). Still for that read-out and setting: under `O=C(CN1C(=O)c2ccccc2S1(=O)=O)c1ccc2c(c1)OCCCO2` stands 13.4% (inactive); under `N#CCCCC#Cc1ccc2c(c1)COc1c3ccccc3nn1-2`, 65.7% (inactive). Still for that read-out and setting: under `CC(C)Sc1nc(SCC(=O)NCc2ccco2)c2c3c(sc2n1)COC(C)(C)C3` stands 52.6% (inactive); under `O=[N+]([O-])c1nn(-c2ccc3c(c2)OCCO3)n(O)c1=Nc1ccccc1`, 29% (inactive); under `Cc1cccc(-n2ncc3c(N(C)C4CCCCC4)ncnc32)c1`, 27% (inactive). Still for that read-out and setting: the same measure for `C[C@]12C=CC(=O)C=C1CC[C@@H]1[C@@H]2[C@@H](O)C[C@@]2(C)[C@H]1CC[C@]2(O)C(=O)CO`: 4.41% (inactive); for `C[C@@H]1C[C@H]2[C@@H]3CCC4=CC(=O)C=C[C@]4(C)[C@@]3(F)[C@@H](O)C[C@]2(C)[C@@]1(O)C(=O)CO`: 6.93% (inactive). Take `Cc1c(-c2nc(-c3ccc(C(C)(C)C)cc3)no2)n(C)oc1=O`: the activity change, negative = inhibition is 18.8% (inactive). In the case of `CCOc1ccc(OCc2cccc(C(=O)N/N=C/c3cccnc3)c2)cc1`, the activity change, negative = inhibition is 37.3% (inactive).

For `COC(=O)c1ccccc1NC(=O)c1ccc(-c2ccc(Br)cc2)o1`, the activity change, negative = inhibition was 4.07% (inactive). Same read-out and setting: the same measure for `CC1CCN(c2ccc(-c3cccc(NC(=O)C(F)(F)F)c3)nn2)CC1`: 37.6% (inactive).

Consider `CC(=O)OCC(=O)[C@@]12OC(C)(C)O[C@@H]1CC1C3C[C@H](F)C4=CC(=O)C=CC4(C)[C@@]3(F)C(O)CC12C` (stereo not given in full), for which the activity change, negative = inhibition was -1.11% (inactive). On the same count and under the same terms, the same measure for `C(=N\Nc1nc2ccccc2s1)/c1ccccn1`: 82.6% (inactive); for `CN(C(=O)OC(C)(C)C)c1ccc(-c2nc3ccccc3s2)cc1`: 46.6% (inactive); for `Cc1ccc(/C=N/Nc2ccc(C(=O)O)cc2)s1`: 32.5% (inactive). With `Cc1nc(SCC(=O)Nc2nc3ccccc3s2)c(C#N)c(C)c1C`, the activity change, negative = inhibition was 7.25% (inactive). Still for that read-out and setting: under `CC12CCC(=O)C=C1CCC1C2C(O)CC2(C)C1CCC2(O)C(=O)CO` (stereo not given) stands 4.01% (inactive); under `CC(C)(C)c1ccc(/C=N/Nc2cccc(C(=O)O)c2)cc1`, 12.9% (inactive). The same measure, in the same setting: under `O=c1c2ccccc2sc2ccc(C#CC3(O)CCCCC3)cc12` stands 49.4% (inactive). The same measure, in the same setting: the same measure for `CCC(=O)O[C@]1(C(=O)CCl)[C@@H](C)C[C@H]2[C@@H]3CCC4=CC(=O)C=C[C@]4(C)[C@@]3(F)[C@@H](O)C[C@@]21C`: 30.2% (inactive). As for `CC(=O)[C@@]1(O)C(C)CC2C3C=C(C)C4=Cc5c(cnn5-c5ccccc5)C[C@]4(C)C3C(O)C[C@@]21C` (stereo not given in full), the activity change, negative = inhibition was 97.3% (inactive). For the compound `CC1CCCN(c2ncnc3c2cnn3-c2ccc(Cl)cc2)C1` (stereo not given), the activity change, negative = inhibition was 28.9% (inactive).

The test system of a further assay is NIH-3T3 HGL cells, heat shock, Hsp90aa mRNA qPCR. The description is as above.
Settings: not given
In outline: as §1
For `CC1=C(C(=O)OCc2ccc3c(c2)OCO3)C(c2ccc(F)cc2)NC(=O)N1` (stereo not given), the half-maximal activity concentration (AC50) (commonly the concentration at which the activity in the assay is half-maximal) is 1.39 µM.

(Values after PubChem BioAssay AID602266 (Broad Institute, 2012).)
